Experimental data from ChEMBL document CHEMBL4725407, “New cannabinoid receptor antagonists as pharmacological tool” (Bioorg Med Chem, 2020).
pKi: −log10 of the molar value. The source made the active and inactive calls. No cut-off for these calls is given here.

Assays:
Cannabinoid receptor 1 [1] = biological target: T1, Cannabinoid receptor 1 (Homo sapiens, UniProt P21554); assay: Displacement of [3H]CP55940 from human CB1R transfected in HEK293EBNA cell membranes incubated for 90 mins by Microbeta TriLux based luminescence analysis; set-up: species or system HEK293-EBNA
Cannabinoid receptor 2 = Cannabinoid receptor 2 (Homo sapiens, UniProt P34972); assay: Displacement of [3H]CP55940 from human CB2R transfected in HEK293EBNA cell membrane incubated for 90 mins by Microbeta TriLux based luminescence analysis; type: cell membranes, HEK293-EBNA
HEK293-EBNA = assay: Selectivity index, ratio of Ki for human CB1R transfected in HEK293EBNA cell membrane to ratio of Ki for human CB2R transfected in HEK293EBNA cell membrane incubated for 90 mins by Microbeta TriLux based luminescence analysis
Procedure, shortened: (§1)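 Membranes of HEK293EBNA cells expressing human CB1 (~0.415 mg/mL protein) or CB2 (~0.18 mg/mL) incubated 90 min at 30 °C with [³H]-CP55940 (0.54 nM CB1; 0.33 nM CB2) and competitor, in Tris buffer pH 7.4 with EDTA, MgCl₂, BSA. Filtered, washed, bound radioactivity counted; IC50 by curve fitting, Ki by Cheng–Prusoff; selectivity = Ki CB1/Ki CB2.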

Mus musculus = species on record: Mus musculus; assay: Antagonist activity at cannabinoid receptor in ICR mouse vas deferens assessed as reduction of WIN55212-2-induced inhibition of electrically evoked contraction at 1 uM incubated for 10 mins prior to WIN55212-2 addition; type: tissue-based
Cannabinoid receptor 1 [2] = biological target: T1, Cannabinoid receptor 1; assay: Displacement of [3H]CP55940 from human CB1R transfected in HEK293EBNA cell membrane incubated for 90 mins by Microbeta TriLux based luminescence analysis relative to control; type: cell membranes; conditions: HEK293-EBNA; procedure, shortened: as §1
MC3T3-E1 = assay: Cytotoxicity against mouse MC3T3-E1 cell assessed as reduction in cell viability at 1 uM incubated for 48 hrs by MTT assay; type: cell-based; conditions: mc3t3-e1, 48 h
Procedure, shortened: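 MC3T3-E1 cells in 96-well plates, 24 h in DMEM/10% FBS, then 48 h with compound at 10⁻⁶ M or vehicle; viability by MTT reduction; three experiments in sextuplicate.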

[3] = biological target: Cannabinoid receptor 2 (Mus musculus) (UniProt P47936); assay: Agonist activity at CB2 receptor in mouse MC3T3-E1 cells assessed as induction of bone activity by measuring increase in collagen I gene expression at 1 uM incubated for 72 hrs by real time PCR analysis; type: cell-based
Procedure, shortened: (§2)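 MC3T3-E1 cells in DMEM/10% FBS for 24 h; attached cells moved to osteogenic medium (50 μg/mL ascorbic acid, 10⁻⁹ M dexamethasone, 10 mM β-glycerophosphate) with agent (HU308 10⁻⁶–10⁻⁸ M; antagonists 10⁻⁶ M) or vehicle, 72 h at 37 °C, 5% CO₂. Collagen type I mRNA from total RNA by RT-qPCR, ΔΔCT relative quantification; three experiments in triplicate.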

[4] = biological target: Cannabinoid receptor 2 (Mus musculus) (UniProt P47936); assay: Antagonist activity at CB2 receptor in mouse MC3T3-E1 cells assessed as inhibition of HU308-induced collagen I gene expression at 1 uM pretreated with compound and HU308 for 24 hrs followed by further incubation with HU308 for 48 hrs by real time PCR analysis; type: cell-based; conditions: filed as antagonist, time 72.0 hrs
Procedure, shortened: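 MC3T3-E1 cells seeded 24 h in DMEM/10% FBS, then pre-treated 24 h in osteogenic medium (ascorbic acid, dexamethasone, β-glycerophosphate) with 10⁻⁶ M antagonist plus HU308 10⁻⁸ M; medium then replaced by osteogenic medium with HU308 10⁻⁸ M alone (controls vehicle) for 48 h more. Collagen I mRNA by RT-qPCR, ΔΔCT; three experiments in triplicate.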

[5] = biological target: Cannabinoid receptor 2 (Mus musculus) (UniProt P47936); assay: Agonist activity at CB2 receptor in mouse MC3T3-E1 cells assessed as induction of bone activity by measuring increase in collagen I gene expression at 0.01 to 1 uM incubated for 72 hrs by real time PCR analysis; type: cell-based; conditions: filed as agonist, dose microM 0.01-1, time 72.0 hrs; procedure, shortened: as §2

Sequence of Cannabinoid receptor 2 (P34972 whole entry): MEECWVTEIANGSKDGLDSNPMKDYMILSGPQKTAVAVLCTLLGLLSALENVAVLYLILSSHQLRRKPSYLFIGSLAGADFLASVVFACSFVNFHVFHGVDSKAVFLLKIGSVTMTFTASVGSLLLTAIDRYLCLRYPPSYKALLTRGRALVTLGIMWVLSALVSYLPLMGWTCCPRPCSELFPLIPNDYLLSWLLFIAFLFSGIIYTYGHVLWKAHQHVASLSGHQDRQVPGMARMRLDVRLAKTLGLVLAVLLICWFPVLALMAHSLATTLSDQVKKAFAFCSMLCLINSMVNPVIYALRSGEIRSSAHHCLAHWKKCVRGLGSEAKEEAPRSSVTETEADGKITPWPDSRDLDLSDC
T1 sequence (P21554 whole entry): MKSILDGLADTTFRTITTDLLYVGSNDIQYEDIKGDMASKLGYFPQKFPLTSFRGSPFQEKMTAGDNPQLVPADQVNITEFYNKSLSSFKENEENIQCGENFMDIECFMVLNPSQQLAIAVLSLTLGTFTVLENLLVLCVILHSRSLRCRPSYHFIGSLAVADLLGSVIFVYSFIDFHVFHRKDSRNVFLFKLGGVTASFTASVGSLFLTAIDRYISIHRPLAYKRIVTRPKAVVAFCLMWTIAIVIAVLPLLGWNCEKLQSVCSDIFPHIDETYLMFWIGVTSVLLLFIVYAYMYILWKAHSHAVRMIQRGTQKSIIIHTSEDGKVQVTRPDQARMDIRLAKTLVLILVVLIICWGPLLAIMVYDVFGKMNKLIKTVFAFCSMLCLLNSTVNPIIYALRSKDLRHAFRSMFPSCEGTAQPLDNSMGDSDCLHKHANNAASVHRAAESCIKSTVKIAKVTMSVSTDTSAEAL
Sequence of Cannabinoid receptor 2 (Mus musculus) (P47936 whole entry): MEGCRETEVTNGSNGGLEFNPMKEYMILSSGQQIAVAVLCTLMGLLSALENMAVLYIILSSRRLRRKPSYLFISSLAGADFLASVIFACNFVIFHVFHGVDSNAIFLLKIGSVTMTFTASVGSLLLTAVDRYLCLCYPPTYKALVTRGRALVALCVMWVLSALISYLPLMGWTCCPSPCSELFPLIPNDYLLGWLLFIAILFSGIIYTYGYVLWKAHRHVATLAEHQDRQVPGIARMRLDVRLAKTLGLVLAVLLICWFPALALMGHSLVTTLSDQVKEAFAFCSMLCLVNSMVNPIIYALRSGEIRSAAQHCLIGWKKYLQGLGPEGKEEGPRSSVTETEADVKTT

SMILES	pKi (Cannabinoid receptor 1 [1])	pKi (Cannabinoid receptor 2)	Ratio Ki (HEK293-EBNA)	inhibition (Mus musculus; filed as antagonist)	inhibition (Mus musculus)	further results
Cn1nc(OCc2cccc3ccccc23)c2cc([N+](=O)[O-])ccc21	≤ 4.40	6.60	> 160	Active	–	–
O=[N+]([O-])c1ccc2[nH]nc(OCc3ccc4ccccc4c3)c2c1	4.87	5.30	2.7	–	inactive	–
c1ccc2c(c1)c(OCC1CCCCC1)nn2CC1CCCCC1	–	–	0.2	–	inactive	–
O=[N+]([O-])c1ccc2[nH]nc(OCc3cccc4ccccc34)c2c1	< 4.40	6.05	> 44.4	Active	–	inhibition (Cannabinoid receptor 1 [2]): 38%
COc1ccc(COc2n[nH]c3ccccc23)cc1	4.68	5.35	4.7	–	inactive	–
Cc1c(C(=O)NN2CCCCC2)nn(-c2ccc(Cl)cc2Cl)c1-c1ccc(I)cc1	–	–	–	Active	–	–
O=[N+]([O-])c1ccc2c(c1)c(OCc1ccccc1)nn2Cc1ccccc1	–	–	3	–	inactive	–
COc1ccc(COc2n[nH]c3ccc([N+](=O)[O-])cc23)cc1	< 4.40	5.74	> 22.2	–	inactive	–
CCCn1nc(OCc2ccc3ccccc3c2)c2cc([N+](=O)[O-])ccc21	6.45	6.33	0.8	Active	–	Activity (MC3T3-E1): Non-Toxic; Activity [3]: inactive; inhibition [4]: Active
c1ccc2cc(COc3n[nH]c4ccccc34)ccc2c1	4.66	5.15	3.1	–	inactive	–
Nc1ccc2c(c1)c(OCc1ccccc1)nn2Cc1ccccc1	–	–	2.5	Active	–	–
CCCn1nc(OCc2ccc3ccccc3c2)c2cc(N)ccc21	5.80	5.54	0.6	–	inactive	–
O=[N+]([O-])c1ccc2c(c1)c(OCC1CCCCC1)nn2Cc1ccccc1	–	–	> 444	Active	–	Activity (MC3T3-E1): Non-Toxic; Activity [3]: inactive; inhibition [4]: Active
Cn1nc(OCc2ccc3ccccc3c2)c2cc([N+](=O)[O-])ccc21	< 4.40	5.46	> 11.4	Active	–	–
CCCCCn1nc(OCc2ccc3ccccc3c2)c2cc([N+](=O)[O-])ccc21	–	–	1.2	–	inactive	–
CCCCCOc1nn(CCCCC)c2ccc([N+](=O)[O-])cc12	–	–	1.9	–	inactive	–
Cn1nc(OCCc2ccccc2)c2cc([N+](=O)[O-])ccc21	< 4.40	5.92	> 33.3	–	inactive	inhibition (Cannabinoid receptor 1 [2]): 25%
CCCCCn1nc(OCc2ccc(OC)cc2)c2cc([N+](=O)[O-])ccc21	–	–	1.6	Active	–	–
c1ccc2c(COc3n[nH]c4ccccc34)cccc2c1	5.80	6.36	3.6	–	inactive	–
c1ccc2cc(COc3nn(CCC4CCCCC4)c4ccccc34)ccc2c1	6.82	< 4.40	< 0.004	–	inactive	–
CCCCCCC(C)(C)c1cc(OC)c([C@H]2C=C(CO)[C@H]3C[C@@H]2C3(C)C)c(OC)c1	–	–	–	–	–	Activity [5]: Active
c1ccc(COc2nn(Cc3ccccc3)c3ccccc23)cc1	–	–	0.7	–	inactive	–
Cn1nc(OCc2ccc3ccccc3c2)c2ccccc21	5.40	5.00	0.4	Active	–	–
O=[N+]([O-])c1ccc2c(c1)c(OCc1ccc3ccccc3c1)nn2Cc1ccccc1	–	–	> 25	–	inactive	–
